ChEMBL document CHEMBL4831547, “DNDI-6148: A Novel Benzoxaborole Preclinical Candidate for the Treatment of Visceral Leishmaniasis” (J Med Chem, 2021)

Legend:
[1] = Selectivity index, ratio of CC50 for human MRC5 cells to EC50 for Leishmania infantum MHOM/MA(BE)/67/ITMAP263; format: toxicity; conditions: read-out: Ratio CC50/EC50
[2] = Toxicity in Sprague-Dawley rat at 50 mg/kg administered daily for 14 days; format: organism-based; conditions: in vivo, 336 h, time 14 day
Procedure, shortened: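 Exploratory 14-day toxicology study with daily dosing in male and female Sprague-Dawley rats.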

[3] = Genotoxicity in Salmonella typhimurium TA100 over 1 to 1000 ug in presence of S9 fraction by Ames test; format: toxicity, subcellular; conditions: salmonella enterica subsp. enterica serovar typhimurium, dose 1-1000 µg
Procedure, shortened: (§1)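 Mini-Ames reverse mutation screen in S. typhimurium TA98 and TA100, run with and without induced rat liver S9. Doses were 1.5, 4, 10, 25, 64, 160, 400 and 1000 μg per well. Positive controls were 2-aminoanthracene, 2-nitrofluorene and sodium azide; DMSO was the negative control.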

[4] = Genotoxicity in Salmonella typhimurium TA98 over 1 to 1000 ug in presence of S9 fraction by Ames test; format: toxicity, subcellular; conditions: salmonella enterica subsp. enterica serovar typhimurium, dose 1-1000 µg; procedure, shortened: as §1
[5] = Permeability of compound in dog MDCK-MDR1 cells at 2 uM after 150 min by LC-MS/MS analysis; format: ADME, cell-based, Canis lupus familiaris; conditions: mdck-mdr1, 2.5 h
Procedure, shortened: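 Bidirectional MDCK-MDR1 monolayer permeability. A→B and B→A transport was measured in triplicate over 150 min at 37 °C, 5% CO2, and quantified by LC-MS/MS as analyte/internal standard peak-area ratio.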

[6] = Drug metabolism in Sprague-Dawley rat liver microsomes at 10 uM incubated for 60 mins by LC-UV/MS analysis; format: ADME, Microsome; conditions: 1 h
Procedure, shortened: (§2)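 Incubated at 10 μM with liver microsomes (1 mg/mL) from Beagle dog or Sprague-Dawley rat for 60 min. Reactions were stopped by precipitation with formic acid/acetonitrile, and metabolites were identified by LC-UV-MSn (n = 1–2).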

[7] = Genotoxicity in Salmonella typhimurium TA98 over 1 to 1000 ug in absence of S9 fraction by Ames test; format: toxicity; conditions: salmonella enterica subsp. enterica serovar typhimurium, dose 1-1000 µg; procedure, shortened: as §1
[8] = Genotoxicity in Salmonella typhimurium TA100 over 1 to 1000 ug in absence of S9 fraction by Ames test; format: toxicity; conditions: salmonella enterica subsp. enterica serovar typhimurium, dose 1-1000 µg; procedure, shortened: as §1
[9] = Clearance in human; format: ADME
[10] = Drug metabolism in human liver microsomes at 10 uM incubated for 60 mins by LC-UV/MS analysis; format: ADME, Microsome; conditions: 1 h
[11] = Drug metabolism in dog liver microsomes at 10 uM incubated for 60 mins by LC-UV/MS analysis; format: ADME, Canis lupus familiaris, Microsome; conditions: 1 h; procedure, shortened: as §2
[12] = Drug metabolism in dog assessed as M12 metabolite formation; format: ADME, Canis lupus familiaris
[13] = Drug metabolism in rat assessed as M12 metabolite formation; format: ADME
[14] = Drug metabolism in hamster assessed as M12 metabolite formation; format: ADME, Mesocricetus auratus
[15] = Drug metabolism in mouse assessed as M12 metabolite formation; format: ADME
[16] = Drug metabolism in human assessed as M12 metabolite formation; format: ADME

SMILES	selectivity ratio [1]	further results
Cc1c(-c2ccccn2)csc1C(=O)Nc1ccc2c(c1)B(O)OC2	4	
O=C(Nc1ccc2c(c1)B(O)OC2)c1cc(-c2ccccn2)n[nH]1	8	
O=C(Nc1ccc2c(c1)B(O)OC2)c1cn(-c2ccccn2)nc1C(F)(F)F	1.6	
COc1cccc(-n2ncc(C(=O)Nc3ccc4c(c3)B(O)OC4)c2C)n1	31	
Cn1nc(C(=O)Nc2ccc3c(c2)B(O)OC3)cc1-c1ccccn1	31	
O=C(Nc1ccc2c(c1)B(O)OC2)c1cn(-c2ccc(Cl)cc2)nc1C(F)(F)F	2	
Cc1c(C(=O)Nc2ccc3c(c2)B(O)OC3)nnn1-c1cccnc1	> 1.8	
COc1cccc(-n2nnc(C(=O)Nc3ccc4c(c3)B(O)OC4)c2C)n1	> 80	
O=C(Nc1ccc2c(c1)B(O)OC2)c1cn(C2CCOCC2)nc1C(F)(F)F	> 21	
O=C(Nc1ccc2c(c1)B(O)OC2)c1ccc(F)cc1C(F)(F)F	> 24	
Cc1c(C(=O)Nc2ccc3c(c2)B(O)OC3)cnn1CCC(F)(F)F	> 5	
Cc1nn(CCC(F)(F)F)cc1C(=O)Nc1ccc2c(c1)B(O)OC2	> 11	
Cc1c(C(=O)Nc2ccc3c(c2)B(O)OC3)cnn1-c1ccccn1	15	
O=C(Nc1ccc2c(c1)B(O)OC2)c1cn(C(F)(F)F)nc1C(F)(F)F	> 31	
O=C(Nc1ccc2c(c1)B(O)OC2)c1cn(CC(F)(F)F)nc1C(F)(F)F	> 40	
O=C(Nc1ccc2c(c1)B(O)OC2)c1cn(-c2ccccn2)nn1	30	
Cc1c(C(=O)Nc2ccc3c(c2)B(O)OC3)nnn1-c1ccccc1	> 1.7	
Cc1nn(-c2ccccn2)cc1C(=O)Nc1ccc2c(c1)B(O)OC2	> 11	
Cc1nn(C2CCC2)cc1C(=O)Nc1ccc2c(c1)B(O)OC2	> 4	
CCCCCCCCCCCCCCCCOP(=O)([O-])OCC[N+](C)(C)C [MILTEFOSINE]	> 6.2	
Cn1nc(-c2ccccn2)cc1C(=O)Nc1ccc2c(c1)B(O)OC2	> 2	
Cc1oc(C(=O)Nc2ccc3c(c2)B(O)OC3)cc1-c1ccccn1	18	
Cc1c(C(=O)Nc2ccc3c(c2)B(O)OC3)nnn1-c1ccccn1	> 39	Activity [2]: Non-Toxic; Activity [3]: Non-Toxic; Activity [4]: Non-Toxic; permeability [5]: Permeable; Drug metabolism [6]: Metabolite_Notdetected; Activity [7]: Non-Toxic; Activity [8]: Non-Toxic; clearance [9]: 1 mL/min/kg; Drug metabolism [10]: Metabolite_Notdetected; Drug metabolism [11]: Metabolite_Notdetected
Cc1cccc(-n2nnc(C(=O)Nc3ccc4c(c3)B(O)OC4)c2C)n1	> 10	
Cc1cccc(-n2ncc(C(=O)Nc3ccc4c(c3)B(O)OC4)c2C)n1	25	
Cc1c(-c2ccccn2)coc1C(=O)Nc1ccc2c(c1)B(O)OC2	37	Drug metabolism [12]: Metabolite_Detected; Drug metabolism [13]: Metabolite_Detected; Drug metabolism [14]: Metabolite_Detected; Drug metabolism [15]: Metabolite_Detected; Drug metabolism [16]: Metabolite_Detected
O=C(Nc1ccc2c(c1)B(O)OC2)c1nnc(-c2ccccn2)o1	> 32	
O=C(Nc1ccc2c(c1)B(O)OC2)c1cn(CCC(F)(F)F)nc1C(F)(F)F	38	
O=C(Nc1ccc2c(c1)B(O)OC2)c1cn(C2CCC2)nc1C(F)(F)F	53	
COc1ccccc1-n1cc(C(=O)Nc2ccc3c(c2)B(O)OC3)c(C)n1	7.3	
